Measurements reported in paper PMC7967294 (ACS chemical neuroscience, 2020).
pIC50: −log10 of the molar value.

Legend:
GluN1/GluN2D [1] = target: T1, GluN1/GluN2D (Rattus norvegicus, UniProt P35439+Q62645); experiment: Two electrode voltage clamp recording, Xenopus oocytes; type: cell-based
GluN1/GluN2B [2] = target: T2, GluN1/GluN2B (Rattus norvegicus, UniProt P35439+Q00960); experiment: Two electrode voltage clamp recording, Xenopus oocytes; type: cell-based; settings: read-out: response, % of control
Outline: (§1)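 Defolliculated stage V–VI Xenopus laevis oocytes were injected with GluN1 and GluN2 cRNA at a 1:2 ratio (0.2–10 ng total) and recorded 2–5 days later at 23 °C by two-electrode voltage clamp at −40 mV, with gravity-fed solutions. Currents evoked by 100 μM glutamate plus 30 μM glycine were measured with 100 μM test compound, as % of control; n = 6 oocytes.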

GluN1/GluN2C [3] = target: T3, GluN1/GluN2C (Rattus norvegicus, UniProt P35439+Q00961); experiment: Two electrode voltage clamp recording, Xenopus oocytes; type: cell-based
T3 sequence (Q00961 20-1237, other chains not shown): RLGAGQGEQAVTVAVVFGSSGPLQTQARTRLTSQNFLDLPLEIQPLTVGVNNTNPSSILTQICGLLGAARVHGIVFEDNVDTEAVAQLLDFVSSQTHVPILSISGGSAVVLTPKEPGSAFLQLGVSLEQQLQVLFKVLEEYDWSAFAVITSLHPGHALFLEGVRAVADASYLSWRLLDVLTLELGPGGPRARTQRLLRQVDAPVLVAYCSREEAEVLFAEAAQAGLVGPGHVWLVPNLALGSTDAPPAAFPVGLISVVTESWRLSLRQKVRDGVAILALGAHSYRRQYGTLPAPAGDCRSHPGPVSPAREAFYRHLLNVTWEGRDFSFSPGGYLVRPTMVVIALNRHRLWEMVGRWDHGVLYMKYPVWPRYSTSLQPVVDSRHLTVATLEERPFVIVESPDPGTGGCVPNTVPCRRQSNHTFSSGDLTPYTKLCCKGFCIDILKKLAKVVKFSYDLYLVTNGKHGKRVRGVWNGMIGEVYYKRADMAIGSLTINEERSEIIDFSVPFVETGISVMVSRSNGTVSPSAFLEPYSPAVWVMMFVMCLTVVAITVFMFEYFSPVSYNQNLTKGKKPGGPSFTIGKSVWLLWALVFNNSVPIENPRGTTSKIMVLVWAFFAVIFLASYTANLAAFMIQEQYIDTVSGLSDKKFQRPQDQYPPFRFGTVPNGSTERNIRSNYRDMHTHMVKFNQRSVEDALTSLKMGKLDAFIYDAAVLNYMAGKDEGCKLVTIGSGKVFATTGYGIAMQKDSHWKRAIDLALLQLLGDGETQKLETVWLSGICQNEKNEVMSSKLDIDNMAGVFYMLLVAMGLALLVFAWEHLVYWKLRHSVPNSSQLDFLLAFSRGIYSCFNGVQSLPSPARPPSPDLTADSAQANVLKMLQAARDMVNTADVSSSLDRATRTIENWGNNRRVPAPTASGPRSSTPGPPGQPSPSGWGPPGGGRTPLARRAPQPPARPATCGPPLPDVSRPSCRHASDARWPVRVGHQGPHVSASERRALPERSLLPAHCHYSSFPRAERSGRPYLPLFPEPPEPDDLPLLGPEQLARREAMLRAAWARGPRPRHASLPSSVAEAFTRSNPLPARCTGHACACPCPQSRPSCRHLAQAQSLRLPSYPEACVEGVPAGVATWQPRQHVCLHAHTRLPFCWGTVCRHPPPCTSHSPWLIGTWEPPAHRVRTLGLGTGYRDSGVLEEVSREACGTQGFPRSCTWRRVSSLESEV
Outline: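 Xenopus oocytes expressing GluN1/GluN2 (1:2 cRNA) were clamped at −40 mV at 23 °C, 2–5 days post-injection, with 30 μM glycine in all solutions. Test compound was applied at increasing concentrations during saturating 100 μM glutamate/30 μM glycine. […] Data came from 5–22 oocytes, 2–3 batches.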

GluN1/GluN2A [4] = target: T4, GluN1/GluN2A (Rattus norvegicus, UniProt P35439+Q00959); experiment: Two electrode voltage clamp recording, Xenopus oocytes; type: cell-based; settings: read-out: response, % of control
T4 sequence (Q00959 23-1464, other chains not shown): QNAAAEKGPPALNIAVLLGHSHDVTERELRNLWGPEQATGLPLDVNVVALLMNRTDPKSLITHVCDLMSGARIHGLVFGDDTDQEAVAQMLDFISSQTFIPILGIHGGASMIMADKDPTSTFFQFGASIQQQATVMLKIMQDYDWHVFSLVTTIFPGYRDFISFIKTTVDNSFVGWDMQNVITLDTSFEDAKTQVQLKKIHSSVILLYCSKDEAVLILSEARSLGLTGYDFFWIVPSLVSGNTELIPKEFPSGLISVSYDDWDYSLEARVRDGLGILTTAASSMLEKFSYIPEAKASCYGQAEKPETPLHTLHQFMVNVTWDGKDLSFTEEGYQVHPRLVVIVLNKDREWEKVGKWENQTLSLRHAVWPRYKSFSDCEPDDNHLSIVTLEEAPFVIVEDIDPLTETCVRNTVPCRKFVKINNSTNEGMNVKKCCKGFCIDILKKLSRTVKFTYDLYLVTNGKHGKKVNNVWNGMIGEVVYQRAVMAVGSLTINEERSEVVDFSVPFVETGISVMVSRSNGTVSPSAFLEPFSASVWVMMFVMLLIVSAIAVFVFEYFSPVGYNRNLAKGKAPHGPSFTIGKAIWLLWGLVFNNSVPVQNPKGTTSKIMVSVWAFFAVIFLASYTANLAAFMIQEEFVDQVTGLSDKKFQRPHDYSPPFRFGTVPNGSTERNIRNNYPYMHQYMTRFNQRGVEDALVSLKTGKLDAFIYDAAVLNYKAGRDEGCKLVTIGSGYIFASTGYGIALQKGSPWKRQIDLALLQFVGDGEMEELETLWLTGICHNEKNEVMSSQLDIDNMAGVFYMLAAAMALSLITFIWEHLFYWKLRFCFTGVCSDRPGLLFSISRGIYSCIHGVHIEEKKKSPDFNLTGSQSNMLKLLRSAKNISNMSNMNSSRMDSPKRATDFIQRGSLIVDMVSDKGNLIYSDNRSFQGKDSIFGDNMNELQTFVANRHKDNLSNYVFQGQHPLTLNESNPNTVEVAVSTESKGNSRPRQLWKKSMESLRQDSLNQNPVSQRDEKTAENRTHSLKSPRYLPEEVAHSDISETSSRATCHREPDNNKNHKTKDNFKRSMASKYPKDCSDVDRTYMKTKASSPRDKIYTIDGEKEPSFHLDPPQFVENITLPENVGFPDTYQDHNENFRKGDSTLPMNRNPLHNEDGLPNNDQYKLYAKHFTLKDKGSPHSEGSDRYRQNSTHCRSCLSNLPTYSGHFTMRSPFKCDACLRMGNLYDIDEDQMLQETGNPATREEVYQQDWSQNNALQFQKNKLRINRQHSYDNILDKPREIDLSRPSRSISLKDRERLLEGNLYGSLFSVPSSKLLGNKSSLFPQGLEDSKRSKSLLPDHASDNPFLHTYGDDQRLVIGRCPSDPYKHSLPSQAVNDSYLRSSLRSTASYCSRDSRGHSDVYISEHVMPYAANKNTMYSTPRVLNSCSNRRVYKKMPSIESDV
Outline: as §1

GluN1/GluN2B [5] = target: T2, GluN1/GluN2B; settings: cited from earlier work
GluN1/GluN2C [6] = target: T3, GluN1/GluN2C; settings: cited from earlier work
GluN1/GluN2A [7] = target: T4, GluN1/GluN2A; settings: cited from earlier work
[8] = tested on: GluN2C- and GluN2D-containing NMDARs; experiment: Two electrode voltage clamp recording, Xenopus oocytes, CIQ-sensitive subunits; type: cell-based, rat
GluN1/GluN2D [9] = target: T1, GluN1/GluN2D; settings: cited from earlier work
GluN1/GluN2A [10] = target: T4, GluN1/GluN2A; settings: cited from earlier work; remark: listed apart in the source
GluN1/GluN2B [11] = target: T2, GluN1/GluN2B; settings: cited from earlier work; remark: listed apart in the source
[12] = saturating glutamate and glycine, oocytes

T1 sequence (Q62645 28-1323, other chains not shown): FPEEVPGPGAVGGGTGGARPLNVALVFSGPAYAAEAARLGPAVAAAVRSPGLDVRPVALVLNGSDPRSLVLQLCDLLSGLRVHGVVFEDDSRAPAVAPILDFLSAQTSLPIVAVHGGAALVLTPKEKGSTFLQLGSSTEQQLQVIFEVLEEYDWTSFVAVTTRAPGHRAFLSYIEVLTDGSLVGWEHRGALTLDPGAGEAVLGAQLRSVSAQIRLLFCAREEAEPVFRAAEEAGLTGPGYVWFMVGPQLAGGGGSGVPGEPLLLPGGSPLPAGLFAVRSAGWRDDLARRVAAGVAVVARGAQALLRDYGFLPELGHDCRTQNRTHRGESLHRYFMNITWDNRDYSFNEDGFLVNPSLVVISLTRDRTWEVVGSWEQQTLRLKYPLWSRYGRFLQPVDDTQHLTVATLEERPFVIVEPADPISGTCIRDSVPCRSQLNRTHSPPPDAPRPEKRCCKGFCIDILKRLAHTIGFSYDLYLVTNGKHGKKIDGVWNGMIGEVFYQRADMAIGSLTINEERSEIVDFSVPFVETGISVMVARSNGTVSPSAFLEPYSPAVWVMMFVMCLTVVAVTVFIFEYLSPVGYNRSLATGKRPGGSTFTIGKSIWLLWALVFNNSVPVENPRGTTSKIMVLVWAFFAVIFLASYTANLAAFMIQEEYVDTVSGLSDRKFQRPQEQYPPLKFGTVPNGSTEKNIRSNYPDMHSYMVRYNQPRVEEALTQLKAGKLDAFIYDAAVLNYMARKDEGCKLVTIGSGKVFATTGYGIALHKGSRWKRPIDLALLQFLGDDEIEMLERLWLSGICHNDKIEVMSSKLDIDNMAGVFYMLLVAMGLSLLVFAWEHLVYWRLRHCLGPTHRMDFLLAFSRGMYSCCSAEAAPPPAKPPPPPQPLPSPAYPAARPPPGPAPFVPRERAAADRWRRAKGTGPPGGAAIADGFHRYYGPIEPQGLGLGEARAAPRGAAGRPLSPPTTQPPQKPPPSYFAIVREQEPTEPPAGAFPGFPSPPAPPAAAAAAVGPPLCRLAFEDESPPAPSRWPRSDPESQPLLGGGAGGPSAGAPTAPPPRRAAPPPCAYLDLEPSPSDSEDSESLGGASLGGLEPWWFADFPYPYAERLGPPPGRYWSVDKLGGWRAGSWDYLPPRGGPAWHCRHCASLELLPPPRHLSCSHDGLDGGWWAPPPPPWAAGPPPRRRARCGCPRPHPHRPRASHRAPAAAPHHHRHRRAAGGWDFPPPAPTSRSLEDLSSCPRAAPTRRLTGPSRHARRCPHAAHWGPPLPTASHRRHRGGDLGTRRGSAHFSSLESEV

Structure (SMILES): CNC(=O)N1N=C(c2ccc(N)cc2)c2cc3c(cc2CC1C)OCO3 (centres unmarked) [GYKI 53655]
- pIC50 (GluN1/GluN2D [1]): 3.88
- remaining activity at 100 µM (GluN1/GluN2B [2]): 107%
- pIC50 (GluN1/GluN2C [3]): 3.84
- remaining activity at 100 µM (GluN1/GluN2A [4]): 104%

Structure (SMILES): COc1ccc(OCC2c3cc(OC)c(OC)cc3CCN2C(=O)c2cccc(Cl)c2)cc1 (single isomer, unassigned; (+)) [CIQ, (+)-(3-chlorophenyl)(6,7-dimethoxy-1-((4-methoxyphenoxy)methyl)-3,4-dihydroisoquinolin-2(1H)-yl)methanone]
- effect at low agonist concentrations (GluN1/GluN2B [5]): no effect
- potentiation, % of control (GluN1/GluN2D [1]; [12]): 281% ± 10%
- effect on the deactivation time course following glutamate removal (GluN1/GluN2C [6]): modest effects
- potentiation, % of control (GluN1/GluN2C [3]; [12]): 340% ± 27%
- effect on the deactivation time course following glutamate removal (GluN1/GluN2A [7]): no detectable effect
- enhancement of the response at EC30 glutamate and glycine ([8]; EC30 concentrations of glutamate and glycine): ≤ 5 fold
- enhancement of the response to maximally effective glutamate and glycine ([8]; maximally effective agonist): 2 fold
- effect on the deactivation time course following glutamate removal (GluN1/GluN2D [9]): no detectable effect
- effect at low agonist concentrations (GluN1/GluN2A [10]): no effect
- effect on the deactivation time course following glutamate removal (GluN1/GluN2B [11]): no detectable effect
